# Measured values of several laboratories.
# Lines come from different studies, so protocols differ.
# Cell line: PC-3
# Observed: cell growth or viability
SMILES,test,conditions,IC50
O=P1(c2ccccc2)CCCCC1,MTT,72 h,> 100 µM
Nc1cc2cccnc2c2ncccc12,MTT,"48 h, dark",6.2 µM
NS(=O)(=O)c1ccc(-n2nc(C(=O)NN=Cc3ccccc3O)cc2-c2ccccc2)cc1,fluorescence,48 h,18 µM
COc1cc(C(=O)c2nc(-c3cccc4c3CCN4)c[nH]2)cc(OC)c1OC,MTS,72 h,0.022 µM
CN(C)c1cccc2c(S(=O)(=O)NCCCCN=C=S)cccc12,MTT,24 h,16.8 µM
COc1cc(C(=O)c2nc(-c3cccc4c3CC(=O)N4)c[nH]2)cc(OC)c1OC,MTS,72 h,0.0186 µM
CC1=CC(=O)C(C(C)C)=CC1=O,SRB,48 h,12.8 µM
NS(=O)(=O)c1ccc(-n2nc(C(=O)NN3C(=O)CCC3=O)cc2-c2ccccc2)cc1,fluorescence,48 h,36.2 µM
COc1cc(C(=O)c2nc(-c3cccc4[nH]cnc34)c[nH]2)cc(OC)c1OC,MTS,72 h,0.0158 µM
NS(=O)(=O)c1ccc(-n2nc(C(=O)NN3C(=O)c4ccccc4C3=O)cc2-c2ccccc2)cc1,fluorescence,48 h,54.4 µM
COc1cccc2c1C(=O)c1c(O)c3c(c(O)c1C2=O)C[C@@](O)(C(=O)CO)C[C@@H]3O[C@H]1C[C@H](N)[C@H](O)[C@H](C)O1,MTT,,4.81 µg/mL
NS(=O)(=O)c1ccc(-n2nc(C(=O)NN=Cc3cccnc3)cc2-c2ccccc2)cc1,fluorescence,48 h,38.6 µM
COc1cc(C(=O)c2nc(-c3cccc4[nH]ccc34)c[nH]2)cc2c1OC=CO2,MTS,72 h,0.0102 µM
O=c1[nH]cc(F)c(=O)[nH]1,MTT,72 h,> 360 µM
NS(=O)(=O)c1ccc(-n2nc(-c3nnc(S)o3)cc2-c2ccccc2)cc1,fluorescence,48 h,51.2 µM
COc1cc(C(=O)c2nc(-c3cccc4[nH]nnc34)c[nH]2)cc(OC)c1OC,MTS,72 h,0.0203 µM
COc1ccc(C=NNC(=O)c2cc(-c3ccccc3)n(-c3ccc(S(N)(=O)=O)cc3)n2)cc1OC,fluorescence,48 h,27.1 µM
COc1cccc2c1C(=O)c1c(O)c3c(c(O)c1C2=O)C[C@@](O)(C(=O)CO)C[C@@H]3O[C@H]1C[C@H](N)[C@H](O)[C@H](C)O1,MTT,72 h,0.3 µM
COc1cc(C(=O)c2nc(-c3cccc4[nH]ccc34)c[nH]2)cc2c1OCO2,MTS,72 h,0.005 µM
